Experiments:
[1] = Total clearance in rat at 3 mg/kg, iv; format: ADME, organism-based; set-up: dose 3 mg/kg, route intravenous; conditions: in vivo
[2] = Retention time of the compound by UV/mass spectrometry; format: physicochemical
Summary of the method: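 Retention time on Acquity BEH C18 column (1.7 µm, 2.1×100 mm). Mobile phase 5 mM ammonium formate with 5% acetonitrile against acetonitrile, at 0.2 mL/min. Gradient: 100:0 to 2.5 min, linear to 65:35 by 25 min, 10:90 to 27 min. Detection by UV at 254 nm and MS.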

[3] = Clearance in chimeric mouse transplanted with human hepatocytes at 3 mg/kg, po; format: ADME, organism-based, Hepatocyte; set-up: dose 3 mg/kg, route oral
Summary of the method: (§1)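 Single 3 mg/kg oral dose of compound in 50% PEG400 with equimolar HCl in saline to h-PXB or r-PXB mice (n=3~4). Orbital-vein blood (heparinized) taken over 0–6 hr; plasma stored at -30°C and assayed by LC/MS/MS. Non-compartmental analysis: Cmax from observed values, AUC by trapezoidal rule extrapolated to infinity, CLoral = Dose/AUCpo.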

[4] = Cmax in rat at 3.2 mg/kg, po; format: ADME, organism-based; set-up: dose 3.2 mg/kg, route oral; conditions: in vivo
[5] = Drug excretion in feces of chimeric mouse transplanted with human hepatocytes at 3 mg/kg, iv as single dose; format: ADME, organism-based, Hepatocyte; set-up: dose 3 mg/kg, route intravenous; conditions: read-out: Drug excretion
Summary of the method: (§2)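 After a 3 mg/kg i.v. dose, pooled urine and feces were collected from metabolic cages over 0–24 hr (n=3). Samples were homogenized in 10 volumes of water, mixed with acetonitrile and analysed by UPLC (UV 254 nm) and LC/MS/MS. Excretion expressed as % of dose.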

[6] = Drug excretion in feces of chimeric mouse transplanted with rat hepatocytes at 3 mg/kg, iv as single dose; format: ADME, organism-based, Hepatocyte; set-up: dose 3 mg/kg, route intravenous; conditions: read-out: Drug excretion; summary of the method: as §2
[7] = Drug excretion in urine of chimeric mouse transplanted with human hepatocytes at 3 mg/kg, iv as single dose; format: ADME, organism-based, Hepatocyte; set-up: dose 3 mg/kg, route intravenous; conditions: read-out: Drug excretion; summary of the method: as §2
[8] = Oral bioavailability in chimeric mouse transplanted with rat hepatocytes at 3 mg/kg; format: ADME, organism-based, Hepatocyte
[9] = Plasma protein binding in rat by equilibrium dialysis method; format: ADME, cell-free; conditions: read-out: PPB (converted)
Mus musculus = test: Drug metabolism in plasma of chimeric mouse transplanted with rat hepatocytes at 3 mg/kg, iv as single dose; format: ADME, organism-based, Hepatocyte; set-up: dose 3 mg/kg, route intravenous
Summary of the method: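 Pooled plasma from h-PXB or r-PXB mice after a 3 mg/kg i.v. dose was mixed with an equal volume of acetonitrile and centrifuged. Metabolites were profiled by C18 UPLC with ammonium formate/acetonitrile gradient, UV 254 nm, and Orbitrap MS/MS. Scored as detected or not detected.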

[10] = Intrinsic clearance in hepatocytes isolated from chimeric mouse transplanted with rat hepatocytes assessed as per million cells at 10 uM after 2 hrs by LC/MS/MS analysis; format: ADME, cell-based, Hepatocyte; conditions: read-out: CLH
Summary of the method: (§3)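 Fresh hepatocytes from h-PXB mice (mouse cells removed with 66Z rat IgG and anti-rat IgG magnetic beads) or r-PXB mice, 1×10^6 cells/mL in serum-free Krebs-Henseleit buffer. Incubated with 10 μM compound (0.5% acetonitrile) at 37°C under 5% CO₂/95% O₂ with shaking, sampled 0–2 hr. Quenched with acetonitrile, analysed by LC/MS/MS, n=3. CLint derived from first-order depletion rate constant.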

[11] = Total clearance in chimeric mouse transplanted with rat hepatocytes at 3 mg/kg, iv; format: ADME, organism-based, Hepatocyte; set-up: dose 3 mg/kg, route intravenous; conditions: read-out: CLH
Summary of the method: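 Single 3 mg/kg intravenous dose in 10% DMSO, 10% PEG400 with equimolar HCl in saline to h-PXB or r-PXB mice (n=3~4). Orbital-vein plasma collected over 0–6 hr and measured by LC/MS/MS. Non-compartmental analysis; AUC by trapezoidal rule extrapolated to infinity; CLt = Dose/AUCiv.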

[12] = Plasma protein binding in chimeric mouse transplanted with rat hepatocytes by equilibrium dialysis method; format: ADME, cell-free, Hepatocyte; conditions: read-out: PPB (converted)
Summary of the method: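 Compound at 1 µg/mL incubated in plasma of h-PXB or r-PXB mice; bound fraction determined by equilibrium dialysis.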

[13] = AUC in chimeric mouse transplanted with rat hepatocytes at 3 mg/kg, po; format: ADME, organism-based, Hepatocyte; set-up: dose 3 mg/kg, route oral; summary of the method: as §1
[14] = Clearance in human at 10 mg, po; format: ADME, organism-based; conditions: in vivo
[15] = Cmax in human at 10 mg, po; format: ADME, organism-based; set-up: dose 10 mg, route oral; conditions: in vivo
[16] = Plasma protein binding in human by equilibrium dialysis method; format: ADME, cell-free; conditions: read-out: PPB (converted)
[17] = Intrinsic clearance in hepatocytes isolated from chimeric mouse transplanted with human hepatocytes assessed as per million cells at 10 uM after 2 hrs by LC/MS/MS analysis; format: ADME, cell-based, Hepatocyte; conditions: read-out: CLH; summary of the method: as §3

A clearance [1] of 10.8 mL/min/kg, a Retention_time [2] of 20 min and a CL/F [3] of 234 mL/min/kg were found for CC(C)n1nc(-c2cnc(N)nc2-c2ccccc2)ccc1=O in this work. For the same molecule, the Cmax [4] was 544 ng/mL, the dose excreted [5] was 0.1% and the dose excreted [6] was 1.1%. The dose excreted [7] was 0.1%, the bioavailability [8] was 52.6% and the fraction unbound [9] was 0.246. For the same molecule, the Drug metabolism (Mus musculus) was “metabolite_detected”, the hepatocyte CLint at 10 µM [10] was 5 µL/min/1e6 cells and the clearance [11] was 34 mL/min/kg. It also gave a fraction unbound [12] of 0.233, an AUC [13] of 811 ng·h/mL and a CL/F [14] of 1090 mL/min/kg. It also gave a Cmax [15] of 1.5 ng/mL, a fraction unbound [16] of 0.228 and a hepatocyte CLint at 10 µM [17] of 10 µL/min/1e6 cells.

Source: ChEMBL document CHEMBL3526077, “Prediction of human metabolism of FK3453 by aldehyde oxidase using chimeric mice transplanted with human or rat hepatocytes” (Drug Metab Dispos, 2012)
